Among the data in ChEMBL document CHEMBL1154048, “Design, synthesis and pharmacological evaluation of new 1-[3-(4-arylpiperazin-1-yl)-2-hydroxy-propyl]-3,3-diphenylpyrrolidin-2-one derivatives with antiarrhythmic, antihypertensive, and alpha-adrenolytic activity” (Eur J Med Chem, 2009) are ED50, pKi and Activity values, retold here.

Activity calls are given as the source filed them.

Experiment [1] has as its system Rattus norvegicus. Briefly: Antiarrhythmic activity against adrenaline-induced arrhythmia in iv dosed rat assessed as inhibition of cardiac rhythm disturbance administered 15 mins before adrenaline challenge. Conditions: Heart. In kind it is functional. In outline:
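Rats anaesthetized with thiopental 60 mg/kg ip received the compound i.v. 15 min before an i.v. adrenaline challenge. Rhythm disturbances were recorded for 15 min after adrenaline. Activity was defined as absence of premature beats and inhibition of disturbances versus controls. ED50 values, with confidence limits, were derived by Litchfield–Wilcoxon from three groups of six animals.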

Experiment [2] addresses T1, Adrenergic receptor alpha-1 (Rattus norvegicus, UniProt P15823+P23944+P43140).
T1 sequence (P15823 whole entry): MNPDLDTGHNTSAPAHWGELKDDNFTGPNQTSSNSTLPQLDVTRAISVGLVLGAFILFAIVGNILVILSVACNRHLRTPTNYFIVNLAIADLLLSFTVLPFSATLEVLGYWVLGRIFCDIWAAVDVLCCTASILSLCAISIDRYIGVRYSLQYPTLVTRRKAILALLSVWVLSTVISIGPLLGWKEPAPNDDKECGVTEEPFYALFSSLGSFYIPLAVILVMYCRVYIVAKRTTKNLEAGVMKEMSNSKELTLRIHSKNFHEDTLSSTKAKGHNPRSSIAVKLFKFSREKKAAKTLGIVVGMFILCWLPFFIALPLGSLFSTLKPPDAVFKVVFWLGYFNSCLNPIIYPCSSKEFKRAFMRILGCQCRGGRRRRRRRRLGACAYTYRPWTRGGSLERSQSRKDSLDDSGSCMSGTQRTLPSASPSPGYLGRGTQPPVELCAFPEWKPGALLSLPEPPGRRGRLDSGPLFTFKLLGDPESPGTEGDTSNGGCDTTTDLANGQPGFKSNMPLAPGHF
T1 sequence (P23944 whole entry): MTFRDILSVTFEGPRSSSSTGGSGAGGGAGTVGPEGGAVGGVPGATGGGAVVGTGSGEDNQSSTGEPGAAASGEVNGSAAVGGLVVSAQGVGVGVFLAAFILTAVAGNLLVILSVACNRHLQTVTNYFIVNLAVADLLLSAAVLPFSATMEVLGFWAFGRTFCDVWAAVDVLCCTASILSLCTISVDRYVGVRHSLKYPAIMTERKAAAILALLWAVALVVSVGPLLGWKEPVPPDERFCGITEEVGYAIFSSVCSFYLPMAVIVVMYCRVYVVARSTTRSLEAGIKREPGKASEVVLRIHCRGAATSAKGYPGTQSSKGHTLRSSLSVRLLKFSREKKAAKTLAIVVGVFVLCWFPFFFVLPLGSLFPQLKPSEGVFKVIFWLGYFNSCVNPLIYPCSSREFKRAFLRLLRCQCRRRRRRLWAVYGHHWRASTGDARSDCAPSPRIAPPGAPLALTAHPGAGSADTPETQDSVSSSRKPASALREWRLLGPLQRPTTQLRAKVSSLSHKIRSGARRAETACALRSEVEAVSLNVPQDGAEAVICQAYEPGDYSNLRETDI
T1 sequence (P43140 whole entry): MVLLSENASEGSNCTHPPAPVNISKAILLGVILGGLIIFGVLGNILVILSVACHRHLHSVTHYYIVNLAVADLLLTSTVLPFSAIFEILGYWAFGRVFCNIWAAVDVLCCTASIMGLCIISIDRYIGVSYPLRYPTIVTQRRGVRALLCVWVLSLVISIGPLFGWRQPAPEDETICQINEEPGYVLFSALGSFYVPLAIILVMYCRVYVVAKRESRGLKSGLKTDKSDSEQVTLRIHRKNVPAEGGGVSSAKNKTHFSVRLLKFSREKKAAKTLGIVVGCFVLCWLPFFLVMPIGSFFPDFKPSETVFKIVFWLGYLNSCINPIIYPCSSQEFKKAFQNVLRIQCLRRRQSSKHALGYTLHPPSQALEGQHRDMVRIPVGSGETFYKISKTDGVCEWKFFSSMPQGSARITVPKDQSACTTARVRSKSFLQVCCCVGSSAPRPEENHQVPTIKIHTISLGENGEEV
Briefly: Displacement of [3H]prazosin from alpha1 adrenergic receptor in rat cerebral cortex by liquid scintillation counting. It counts as tissue-based. In short, it runs like this: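 Rat cerebral cortex was homogenized in ice-cold 50 mM Tris–HCl pH 7.6, centrifuged 20 000 × g for 20 min at 0–4 °C, and washed once more. Membranes were incubated with [3H]prazosin 0.2 nM and seven to eight compound concentrations (10^-11–10^-4 M), with phentolamine defining nonspecific binding. Bound ligand was filtered on glass fiber and counted by liquid scintillation. Runs were in duplicate, and Ki was calculated by Cheng–Prusoff.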

The target of experiment [3] is T2, Adrenergic receptor alpha-2 (Rattus norvegicus, UniProt P22086+P19328+P22909).
T2 sequence (P22086 whole entry): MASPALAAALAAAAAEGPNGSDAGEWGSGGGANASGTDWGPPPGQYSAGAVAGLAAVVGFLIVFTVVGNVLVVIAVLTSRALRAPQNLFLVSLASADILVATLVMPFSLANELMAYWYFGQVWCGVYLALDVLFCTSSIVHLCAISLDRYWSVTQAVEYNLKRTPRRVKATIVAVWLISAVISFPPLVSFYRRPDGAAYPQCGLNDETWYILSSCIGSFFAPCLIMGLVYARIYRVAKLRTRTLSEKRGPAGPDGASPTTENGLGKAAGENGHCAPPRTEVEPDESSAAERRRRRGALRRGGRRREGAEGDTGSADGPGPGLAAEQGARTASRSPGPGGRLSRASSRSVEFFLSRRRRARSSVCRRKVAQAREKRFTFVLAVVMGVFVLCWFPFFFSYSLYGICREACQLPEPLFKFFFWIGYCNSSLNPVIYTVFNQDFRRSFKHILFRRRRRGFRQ
T2 sequence (P19328 whole entry): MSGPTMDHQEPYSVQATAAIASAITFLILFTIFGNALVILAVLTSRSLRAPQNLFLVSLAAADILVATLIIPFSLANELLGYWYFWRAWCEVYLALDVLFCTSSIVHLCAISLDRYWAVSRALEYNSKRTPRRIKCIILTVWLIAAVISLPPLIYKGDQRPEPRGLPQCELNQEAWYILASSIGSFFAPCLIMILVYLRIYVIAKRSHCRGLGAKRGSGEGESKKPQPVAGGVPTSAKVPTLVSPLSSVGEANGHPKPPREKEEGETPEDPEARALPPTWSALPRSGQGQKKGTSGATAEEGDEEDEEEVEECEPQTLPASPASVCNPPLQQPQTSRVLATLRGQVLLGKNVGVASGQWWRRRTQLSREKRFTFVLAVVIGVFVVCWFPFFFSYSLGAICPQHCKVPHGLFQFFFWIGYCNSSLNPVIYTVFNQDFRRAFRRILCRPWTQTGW
T2 sequence (P22909 whole entry): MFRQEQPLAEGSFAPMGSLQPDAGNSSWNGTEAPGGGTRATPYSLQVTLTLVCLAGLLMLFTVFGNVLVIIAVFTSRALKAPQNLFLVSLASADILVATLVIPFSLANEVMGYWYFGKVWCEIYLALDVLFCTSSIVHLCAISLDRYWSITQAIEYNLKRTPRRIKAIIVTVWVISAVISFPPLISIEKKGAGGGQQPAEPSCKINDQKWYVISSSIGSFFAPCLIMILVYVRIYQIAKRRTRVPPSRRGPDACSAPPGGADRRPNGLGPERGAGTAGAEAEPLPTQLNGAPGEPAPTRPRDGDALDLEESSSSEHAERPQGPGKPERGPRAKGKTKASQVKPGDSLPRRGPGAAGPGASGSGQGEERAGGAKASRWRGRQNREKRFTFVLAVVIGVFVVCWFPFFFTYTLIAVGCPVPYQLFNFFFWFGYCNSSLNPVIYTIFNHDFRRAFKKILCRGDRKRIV
Nature of the experiment: Displacement of [3H]clonidine from alpha2 adrenergic receptor in rat cerebral cortex by liquid scintillation counting. It counts as tissue-based. In short, it runs like this:
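Rat cerebral cortex membranes were prepared in ice-cold 50 mM Tris–HCl pH 7.6 (20 000 × g, 20 min, 0–4 °C, washed twice). They were incubated with [3H]clonidine 2 nM and seven to eight compound concentrations (10^-11–10^-4 M), with excess unlabelled clonidine defining nonspecific binding. Samples were glass-fiber filtered and counted by liquid scintillation, in duplicate. Ki was calculated by Cheng–Prusoff.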
A general note: Displacement assays read how much labelled ligand stays bound in the presence of the test substance.

For experiment [4], the species on record is Rattus norvegicus. Nature of the experiment: Hypotensive activity in Wistar rat assessed as reduction in norepinephrine-induced systolic blood pressure response. It counts as functional, organism-based. As to conditions: Artery. In outline: (§1)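 In anaesthetized rats, pressor responses were evoked by i.v. epinephrine, norepinephrine or methoxamine. Blood pressure was recorded through a heparin-saline-filled cannula in the carotid artery.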

The species named for experiment [5] is Rattus norvegicus. Briefly: Hypotensive activity in Wistar rat assessed as reduction in epinephrine-induced systolic blood pressure response. In kind it is functional, organism-based. Conditions: Artery. In outline: as §1
For experiment [6], the system named is Rattus norvegicus. Nature of the experiment: Hypotensive activity in normotensive Wistar rat assessed as decrease in systolic blood pressure at 20 mg/kg, iv administered as single dose. Conditions: Artery. It counts as functional, organism-based. Details: dose 20 mg/kg.
For experiment [7], the system named is Rattus norvegicus. Briefly: Hypotensive activity in normotensive Wistar rat assessed as decrease in diastolic blood pressure at 20 mg/kg, iv administered as single dose. It counts as functional, organism-based. Also on record: dose 20 mg/kg. Conditions: Artery.
The species entered for experiment [8] is Rattus norvegicus. Nature of the experiment: Hypotensive activity in Wistar rat assessed as reduction in methoxamine-induced systolic blood pressure response. It counts as functional, organism-based. Conditions: Artery. In outline:
as §1

One may read the ED50 as the midpoint of the dose-response relation. For `c1ccc(CC2=NCCN2)cc1` [TOLAZOLINE], the ED50 with Rattus norvegicus [1] amounted to 1.05 mg/kg.
Usually pKi stands for the negative decadic logarithm of the Ki, by convention in mol/L. Low values mean a large Ki, high ones a small Ki. Turning to `O=C1CCCN1CC(O)CN1CCN(c2ccccc2)CC1` (stereo not given), the pKi is recorded as 5.72 in experiment [2] and 4.54 in experiment [3]. The ED50 in the experiment on Rattus norvegicus [1] came to 7.6 mg/kg.
For the molecule `O=C1CCCN1CC(O)CN1CCN(C(c2ccccc2)c2ccccc2)CC1` (stereo not given), the pKi in experiment [2] is on record as 6.57; in experiment [3], 5.27. Besides, the ED50 entry with Rattus norvegicus [1] is “inactive”.
Turning to `CC(C)NCC(O)COc1cccc2ccccc12` (stereo not given) [PROPRANOLOL], the ED50 in the experiment on Rattus norvegicus [1] is 7.6 mg/kg.
Turning to `Cl.Cl.O=C1N(CC(O)CN2CCN(c3ccc(F)cc3)CC2)CCC1(c1ccccc1)c1ccccc1` (stereo not given), the pKi in experiment [2] is on record as 5.68; in experiment [3] it was 5.32. Moreover, the result in the experiment filed under Rattus norvegicus [4], in the experiment filed under Rattus norvegicus [5], in the experiment with Rattus norvegicus [6], in the experiment on Rattus norvegicus [7] and in the experiment filed under Rattus norvegicus [8] was inactive.
